The source of these data is ChEMBL document CHEMBL4024748, “Development of Potent Type I Protein Arginine Methyltransferase (PRMT) Inhibitors of Leukemia Cell Proliferation” (J Med Chem, 2017).

Data set [1] has as its system MV4-11. Put plainly: Cell cycle arrest in human MV4-11 cells assessed as accumulation at G1 phase after 72 hrs by propidium iodide staining-based flow cytometry. Type of data set: functional. In outline:
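MV4-11 cells in 6-well plates with compound or DMSO control, harvested at 72 h. Fixed overnight in 70% ethanol at 4°C, washed with PBS, stained 30 min at room temperature with propidium iodide/RNase buffer, analysed by flow cytometry. Mean ± SD of three replicates.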
Background: In flow cytometry, cells or beads pass a laser one at a time.

The target of data set [2] is Histone acetyltransferase KAT2A (Homo sapiens) (UniProt Q92830). The data set is described as follows: Inhibition of GCN5 (unknown origin) at 100 uM incubated for 15 mins followed by substrate addition measured after 60 mins by radioisotope assay.
For data set [3], the system named is MRC5. The data set is described as follows: Cytotoxicity against human MRC5 cells assessed as decrease in cell viability at 6.25 to 25 uM after 96 hrs by Cell-Titer Glo assay. The format is cell-based. The following applies: mrc5, 96 h. Summed up: (§1)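 Normal HUV-EC-C, MRC-5 and RCTEC cells at 37°C, 5% CO2, given compound or DMSO control for 96 h. Viability by CellTiter-Glo luminescence after 2 min shaking and 10 min at room temperature. Triplicate wells, normalised to control cells.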

Data set [4] concerns the target Histone-lysine N-methyltransferase 2A (Homo sapiens) (UniProt Q03164). The data set is described as follows: Inhibition of MLL1 (unknown origin) at 50 uM incubated for 15 mins followed by substrate addition measured after 60 mins by AlphaLisa method. Summed up: (§2)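 AlphaLISA. Enzyme and substrate in 1x assay buffer, compound at 1% DMSO final. Enzyme preincubated with compound 15 min at room temperature, then substrate added. Reaction 60 min at room temperature, then bead mix added and incubated 60 min under subdued light before signal read.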
Background: Alpha assays give light when donor and acceptor beads are brought close together.

In data set [5] the target is N-lysine methyltransferase SMYD2 (Homo sapiens) (UniProt Q9NRG4). The data set is described as follows: Inhibition of SMYD2 (unknown origin) at 50 uM incubated for 15 mins followed by substrate addition measured after 240 mins by AlphaLisa method. Summed up:
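SMYD2 AlphaLISA at 50 and 100 µM compound, 1% DMSO final. Enzyme preincubated 15 min at RT, then substrate added and reacted 240 min at RT. Bead mix added and incubated 60 min at RT in subdued light before reading.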

Data set [6] concerns MV4-11. Put plainly: Downregulation of HOXA10 mRNA levels in human MV4-11 cells by qRT-PCR analysis. The format is functional, cell-based. Summed up: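 MV4-11 cells treated with compound. mRNA measured by SYBR Green qRT-PCR with B2M as internal control. Fold change from ΔΔCt. Samples run in triplicate, mean ± SD.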
For orientation: Real-time PCR tracks product formation cycle by cycle.

For data set [7], the target named is Histone-lysine N-methyltransferase EHMT2 (Homo sapiens) (UniProt Q96KQ7). The data set is described as follows: Inhibition of G9a (unknown origin) at 100 uM incubated for 15 mins followed by substrate addition measured after 60 mins by AlphaLisa method. In outline: as §2
The target in data set [8] is DNA (cytosine-5)-methyltransferase 1 (Homo sapiens) (UniProt P26358). The data set is described as follows: Inhibition of DNMT1 (unknown origin) at 100 uM incubated for 15 mins followed by substrate addition measured after 60 mins by radioisotope assay.
Data set [9] has as its target Histone-lysine N-methyltransferase 2A (Homo sapiens) (UniProt Q03164). Put plainly: Inhibition of MLL1 (unknown origin) at 100 uM incubated for 15 mins followed by substrate addition measured after 60 mins by AlphaLisa method. Summed up:
as §2

The subject of data set [10] is MV4-11. The data set is described as follows: Induction of apoptosis in human MV4-11 cells after 96 hrs by annexin V-FITC/propidium iodide staining-based flow cytometric method. The format is functional, cell-based. Summed up: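 MV4-11 cells in 6-well plates with compound or DMSO control, harvested at 96 h. Stained with an Annexin V-FITC apoptosis detection kit and analysed by flow cytometry. Mean ± SD of three replicates.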

Data set [11] deals with Protein arginine N-methyltransferase 5 (Homo sapiens, UniProt O14744). The data set is described as follows: Inhibition of PRMT5 (unknown origin) incubated for 15 mins followed by substrate addition measured after 60 mins by AlphaLisa method. Summed up: as §2
Data set [12] relates to MV4-11. Put plainly: Upregulation of MNDA mRNA levels in human MV4-11 cells by qRT-PCR analysis. The format is functional, cell-based. Summed up:
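Treated MV4-11 cells analysed by SYBR Green qRT-PCR, with B2M as internal control. Fold change calculated by the ΔΔCt method. Samples run in triplicate and reported as mean ± SD.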

In data set [13] the test system is RS4-11. The data set is described as follows: Cytotoxicity against human RS4:11 cells assessed as decrease in cell viability after 96 hrs by Cell-Titer Glo assay. Type of data set: functional, cell-based. In outline: (§3)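 Cells kept at 37°C, 5% CO2, exposed to compound or DMSO control for 96 h. Viability read by CellTiter-Glo luminescence after 2 min shaking to lyse and 10 min at room temperature. Triplicate wells, normalised to control cells. For long-term growth, log-phase seeding densities; cells counted and replated to the starting density with fresh compound on days 4 and 8.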

The target of data set [14] is Histone-lysine N-methyltransferase EHMT2 (Homo sapiens) (UniProt Q96KQ7). The data set is described as follows: Inhibition of G9a (unknown origin) at 50 uM incubated for 15 mins followed by substrate addition measured after 60 mins by AlphaLisa method. In outline:
as §2

The test system of data set [15] is MV4-11. The data set is described as follows: Antiproliferative activity against human MV4-11 cells assessed as decrease in cell viability measured at day 12 by Cell-Titer Glo assay. Type of data set: functional, cell-based. The following applies: MV4-11, 288 h. Summed up: as §3
For data set [16], the target named is Protein arginine N-methyltransferase 6 (Homo sapiens, UniProt Q96LA8). Put plainly: Inhibition of PRMT6 in human MV411 cells assessed as reduction in H3R2me2a levels after 48 hrs by Western blot analysis. Type of data set: cell-based. Summed up:
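MV4-11 cells (37°C, 5% CO2) exposed to compound for 48 h across a range of doses. Histone H3R2 asymmetric dimethylation read by western blot. Membranes blocked in 5% milk/PBST, primary antibody overnight at 4°C, then 1:10000 HRP donkey anti-rabbit secondary for 1 h.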

Data set [17] deals with Protein arginine N-methyltransferase 8 (Homo sapiens, UniProt Q9NR22). The data set is described as follows: Inhibition of PRMT8 (unknown origin) incubated for 15 mins followed by substrate addition measured after 60 mins by AlphaLisa method. Summed up:
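AlphaLISA IC50 run. Compound dispensed to 1% DMSO final, enzyme in 1x assay buffer preincubated 15 min at room temperature. Substrate added and reacted 60 min at RT, then AlphaLISA bead mix added for 60 min at RT in subdued light. IC50 taken from the dose-response fit.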

Data set [18] relates to MV4-11. The data set is described as follows: Antiproliferative activity against human MV4-11 cells assessed as decrease in cell viability measured at day 4 by Cell-Titer Glo assay. Type of data set: functional, cell-based. Conditions: MV4-11, 96 h. Summed up: as §3
A short description of data set [19]: Cytotoxicity against human HUV-EC-C cells assessed as decrease in cell viability at 6.25 to 25 uM after 96 hrs by Cell-Titer Glo assay. Type of data set: cell-based. Summed up: as §1
Data set [20] relates to THP-1. The data set is described as follows: Cytotoxicity against human THP1 cells assessed as decrease in cell viability after 96 hrs by Cell-Titer Glo assay. Type of data set: functional, cell-based. In outline:
as §3

Data set [21] addresses Protein arginine N-methyltransferase 1 (Homo sapiens) (UniProt Q99873). The data set is described as follows: Inhibition of PRMT1 in human MV411 cells assessed as reduction in ADMA levels after 48 hrs by Western blot analysis. Type of data set: cell-based. Summed up:
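MV4-11 cells treated with compound for 48 h. ADMA, SDMA and H4R3me2a read by western blot. Blots blocked in 5% nonfat milk in PBST, primary antibodies overnight at 4°C, HRP anti-rabbit secondary at 1:10000 for 1 h.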

Data set [22] addresses Histone-lysine N-methyltransferase SUV39H1 (Homo sapiens) (UniProt O43463). The data set is described as follows: Inhibition of SUV39H1 (unknown origin) at 100 uM incubated for 15 mins followed by substrate addition measured after 60 mins by AlphaLisa method. Summed up:
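SUV39H1 AlphaLISA at 50 and 100 µM compound, 1% DMSO final. Enzyme preincubated 15 min at room temperature, substrate reaction 60 min at RT. Bead mix then added for 60 min at RT in subdued light before signal collection.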

SMILES strings stand for the structures. The source made the active and inactive calls. The calls are words filed in the database; no cut-off is given here. Bounds are passed on as bounds.

Chain of Histone-lysine N-methyltransferase EHMT2 (Homo sapiens) (Q96KQ7 whole entry): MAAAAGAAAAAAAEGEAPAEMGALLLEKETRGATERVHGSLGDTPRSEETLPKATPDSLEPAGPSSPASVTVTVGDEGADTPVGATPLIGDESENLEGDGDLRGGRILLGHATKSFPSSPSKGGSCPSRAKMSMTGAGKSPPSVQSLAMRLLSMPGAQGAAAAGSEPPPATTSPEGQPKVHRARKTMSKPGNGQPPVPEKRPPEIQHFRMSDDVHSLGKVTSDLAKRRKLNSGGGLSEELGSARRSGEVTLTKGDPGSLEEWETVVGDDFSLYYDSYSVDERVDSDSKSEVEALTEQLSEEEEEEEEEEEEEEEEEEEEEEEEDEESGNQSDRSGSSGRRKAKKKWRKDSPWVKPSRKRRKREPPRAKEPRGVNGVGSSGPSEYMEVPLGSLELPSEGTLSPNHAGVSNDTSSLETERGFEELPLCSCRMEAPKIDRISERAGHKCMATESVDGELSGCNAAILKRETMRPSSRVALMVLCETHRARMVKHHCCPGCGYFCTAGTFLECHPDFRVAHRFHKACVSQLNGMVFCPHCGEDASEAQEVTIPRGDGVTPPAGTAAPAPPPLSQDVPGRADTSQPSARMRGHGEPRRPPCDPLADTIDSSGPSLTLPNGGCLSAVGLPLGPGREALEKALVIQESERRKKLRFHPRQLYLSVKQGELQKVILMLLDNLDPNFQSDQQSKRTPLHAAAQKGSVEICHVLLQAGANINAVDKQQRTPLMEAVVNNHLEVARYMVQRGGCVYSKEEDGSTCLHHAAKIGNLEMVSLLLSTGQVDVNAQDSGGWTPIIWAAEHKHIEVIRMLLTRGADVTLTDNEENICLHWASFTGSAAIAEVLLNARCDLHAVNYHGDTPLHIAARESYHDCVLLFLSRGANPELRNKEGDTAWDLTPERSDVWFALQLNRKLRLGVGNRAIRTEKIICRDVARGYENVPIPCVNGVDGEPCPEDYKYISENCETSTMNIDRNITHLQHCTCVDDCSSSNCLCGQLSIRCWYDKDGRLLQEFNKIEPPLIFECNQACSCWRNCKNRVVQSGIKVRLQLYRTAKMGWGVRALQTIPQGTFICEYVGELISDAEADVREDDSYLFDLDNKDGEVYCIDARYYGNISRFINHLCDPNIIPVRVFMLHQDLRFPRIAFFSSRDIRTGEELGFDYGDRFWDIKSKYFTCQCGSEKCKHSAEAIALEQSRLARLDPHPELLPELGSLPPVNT
Chain of Histone-lysine N-methyltransferase 2A (Homo sapiens) (Q03164 1-2718 limits assumed): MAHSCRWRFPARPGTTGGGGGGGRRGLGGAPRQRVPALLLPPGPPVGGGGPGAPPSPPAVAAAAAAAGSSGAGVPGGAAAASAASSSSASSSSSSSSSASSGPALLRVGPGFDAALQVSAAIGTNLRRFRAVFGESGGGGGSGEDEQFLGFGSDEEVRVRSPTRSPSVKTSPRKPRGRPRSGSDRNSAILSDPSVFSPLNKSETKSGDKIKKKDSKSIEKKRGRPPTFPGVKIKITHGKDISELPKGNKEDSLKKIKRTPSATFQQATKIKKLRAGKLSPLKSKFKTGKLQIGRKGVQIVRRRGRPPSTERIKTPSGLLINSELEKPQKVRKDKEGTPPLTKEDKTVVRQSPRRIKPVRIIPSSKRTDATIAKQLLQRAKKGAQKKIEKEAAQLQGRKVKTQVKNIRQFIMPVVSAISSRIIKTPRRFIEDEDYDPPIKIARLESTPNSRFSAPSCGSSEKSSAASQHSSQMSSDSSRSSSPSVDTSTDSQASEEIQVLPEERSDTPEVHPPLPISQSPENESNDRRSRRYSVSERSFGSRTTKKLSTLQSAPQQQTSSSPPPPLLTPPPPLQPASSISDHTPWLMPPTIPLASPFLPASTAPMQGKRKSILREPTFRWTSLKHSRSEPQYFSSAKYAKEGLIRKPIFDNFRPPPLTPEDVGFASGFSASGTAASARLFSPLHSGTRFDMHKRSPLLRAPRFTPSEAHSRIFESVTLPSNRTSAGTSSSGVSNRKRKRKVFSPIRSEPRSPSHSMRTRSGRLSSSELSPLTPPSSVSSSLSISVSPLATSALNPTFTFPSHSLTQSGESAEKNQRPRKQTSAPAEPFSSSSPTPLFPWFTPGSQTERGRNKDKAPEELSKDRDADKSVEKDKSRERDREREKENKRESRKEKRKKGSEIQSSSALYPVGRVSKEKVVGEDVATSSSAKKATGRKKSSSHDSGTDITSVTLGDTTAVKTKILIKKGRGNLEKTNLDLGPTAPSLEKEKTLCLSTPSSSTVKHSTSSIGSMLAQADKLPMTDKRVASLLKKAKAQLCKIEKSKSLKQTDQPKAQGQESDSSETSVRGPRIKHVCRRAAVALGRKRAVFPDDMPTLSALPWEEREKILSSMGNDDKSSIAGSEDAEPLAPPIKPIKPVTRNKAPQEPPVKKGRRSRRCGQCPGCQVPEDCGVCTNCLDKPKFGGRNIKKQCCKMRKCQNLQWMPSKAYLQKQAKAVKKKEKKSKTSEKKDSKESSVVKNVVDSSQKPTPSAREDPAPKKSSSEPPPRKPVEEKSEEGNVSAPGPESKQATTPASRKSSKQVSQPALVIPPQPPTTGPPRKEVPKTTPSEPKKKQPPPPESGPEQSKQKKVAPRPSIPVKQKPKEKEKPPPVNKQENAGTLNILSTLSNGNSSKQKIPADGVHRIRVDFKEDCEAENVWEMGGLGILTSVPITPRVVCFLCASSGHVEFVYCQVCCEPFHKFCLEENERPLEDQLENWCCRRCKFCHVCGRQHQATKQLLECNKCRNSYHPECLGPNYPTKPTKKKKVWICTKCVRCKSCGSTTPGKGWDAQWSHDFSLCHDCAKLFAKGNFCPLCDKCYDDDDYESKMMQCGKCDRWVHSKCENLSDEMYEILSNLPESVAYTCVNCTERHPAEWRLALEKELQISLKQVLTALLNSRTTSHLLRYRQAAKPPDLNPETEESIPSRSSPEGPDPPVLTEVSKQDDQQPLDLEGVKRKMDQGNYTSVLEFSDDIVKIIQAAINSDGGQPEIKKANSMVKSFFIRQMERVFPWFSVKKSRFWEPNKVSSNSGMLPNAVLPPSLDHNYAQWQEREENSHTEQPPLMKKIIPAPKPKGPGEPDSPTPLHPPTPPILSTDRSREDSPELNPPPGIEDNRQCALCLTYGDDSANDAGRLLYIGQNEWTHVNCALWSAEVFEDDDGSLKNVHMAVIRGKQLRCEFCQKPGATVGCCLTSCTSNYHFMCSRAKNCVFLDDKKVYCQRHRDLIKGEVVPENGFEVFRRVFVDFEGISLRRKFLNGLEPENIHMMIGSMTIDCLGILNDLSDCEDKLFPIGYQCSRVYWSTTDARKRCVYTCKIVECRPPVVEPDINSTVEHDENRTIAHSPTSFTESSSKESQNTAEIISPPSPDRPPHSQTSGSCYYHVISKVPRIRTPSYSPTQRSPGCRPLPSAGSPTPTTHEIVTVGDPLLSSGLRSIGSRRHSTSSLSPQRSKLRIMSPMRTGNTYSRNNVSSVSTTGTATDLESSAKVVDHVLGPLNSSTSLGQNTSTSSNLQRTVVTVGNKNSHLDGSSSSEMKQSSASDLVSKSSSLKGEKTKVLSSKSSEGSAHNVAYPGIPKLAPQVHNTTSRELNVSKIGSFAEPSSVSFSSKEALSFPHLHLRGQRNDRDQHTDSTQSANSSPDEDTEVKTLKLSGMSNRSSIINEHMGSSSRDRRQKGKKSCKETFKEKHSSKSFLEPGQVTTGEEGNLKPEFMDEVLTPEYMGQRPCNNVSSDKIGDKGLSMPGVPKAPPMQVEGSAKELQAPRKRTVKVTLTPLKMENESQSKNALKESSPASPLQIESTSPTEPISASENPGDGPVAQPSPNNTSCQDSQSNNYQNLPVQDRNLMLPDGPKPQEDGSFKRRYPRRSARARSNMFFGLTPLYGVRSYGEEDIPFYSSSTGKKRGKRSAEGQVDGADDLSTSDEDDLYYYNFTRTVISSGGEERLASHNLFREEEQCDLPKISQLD
Chain of Histone-lysine N-methyltransferase 2A (Homo sapiens) (Q03164 2719-3969 limits assumed): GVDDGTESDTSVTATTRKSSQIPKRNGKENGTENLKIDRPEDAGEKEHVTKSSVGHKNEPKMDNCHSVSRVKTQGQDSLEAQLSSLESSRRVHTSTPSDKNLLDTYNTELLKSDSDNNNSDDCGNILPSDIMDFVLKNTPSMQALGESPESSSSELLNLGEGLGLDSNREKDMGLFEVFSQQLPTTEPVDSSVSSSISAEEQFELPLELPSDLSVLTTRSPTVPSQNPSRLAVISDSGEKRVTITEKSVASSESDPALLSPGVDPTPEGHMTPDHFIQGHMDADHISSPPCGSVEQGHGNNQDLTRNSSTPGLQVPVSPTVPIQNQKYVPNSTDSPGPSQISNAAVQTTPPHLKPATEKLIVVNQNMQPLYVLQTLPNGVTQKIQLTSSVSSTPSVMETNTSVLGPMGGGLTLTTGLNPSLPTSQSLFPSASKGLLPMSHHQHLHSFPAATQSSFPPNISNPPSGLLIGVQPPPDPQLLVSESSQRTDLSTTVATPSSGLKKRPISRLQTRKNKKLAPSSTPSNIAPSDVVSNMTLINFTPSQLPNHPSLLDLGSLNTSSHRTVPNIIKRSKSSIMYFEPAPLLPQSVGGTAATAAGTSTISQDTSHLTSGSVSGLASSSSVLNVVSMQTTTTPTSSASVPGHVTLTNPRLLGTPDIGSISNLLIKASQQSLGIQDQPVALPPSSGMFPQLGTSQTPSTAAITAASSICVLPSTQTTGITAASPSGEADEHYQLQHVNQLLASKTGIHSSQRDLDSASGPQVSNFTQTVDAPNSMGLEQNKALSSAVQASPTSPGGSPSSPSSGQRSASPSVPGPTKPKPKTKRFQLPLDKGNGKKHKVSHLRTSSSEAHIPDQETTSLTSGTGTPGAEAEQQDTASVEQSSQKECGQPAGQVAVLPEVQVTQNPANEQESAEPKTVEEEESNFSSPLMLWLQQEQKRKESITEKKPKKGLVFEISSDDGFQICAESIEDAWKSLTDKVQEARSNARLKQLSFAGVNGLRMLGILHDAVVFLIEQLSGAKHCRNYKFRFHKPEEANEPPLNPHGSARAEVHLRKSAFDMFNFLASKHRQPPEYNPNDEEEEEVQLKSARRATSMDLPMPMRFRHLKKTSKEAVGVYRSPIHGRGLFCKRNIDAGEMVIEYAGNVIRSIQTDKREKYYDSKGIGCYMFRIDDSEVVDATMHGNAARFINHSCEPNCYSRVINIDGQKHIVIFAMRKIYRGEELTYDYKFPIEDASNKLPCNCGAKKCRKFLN

For the compound `CN(CCN)Cc1ccccc1Sc1ccccc1Cl`, the Activity result was “Dose-dependent effect” in data set [1]; “Non-Toxic” in data set [3]; “Dose-dependent effect” in [6]; “Dose-dependent effect” in [10]; “Dose-dependent effect” in data set [13]; “Non-Toxic” in [19]. Moreover, the Activity entry in data set [20] is “Dose-dependent effect”. The inhibition entry in [2], in [4], in [5], in [7], in data set [8] and in data set [9] was “Active” each time. The inhibition entry in data set [14] and in [22] was “Active” throughout. Moreover, the IC50 is above 100 µM in data set [11], 810 nM in data set [15], 1.1 nM in data set [17] and 4.55 µM in data set [18]. Besides, the outcome in data set [12] was Active. The inhibition entry in data set [16] and in data set [21] was “Dose-dependent effect” throughout.

The IC50 is the concentration needed to halve the response being measured.
